Experimental data published in ChEMBL document CHEMBL3616437, “Thiazole compounds with activity against Cryptococcus gattii and Cryptococcus neoformans in vitro” (Eur J Med Chem, 2015).
≈ marks a conversion by molar mass, not a printed value.

System: Cryptococcus neoformans
Test: Antifungal activity against Cryptococcus neoformans ATCC 24067 after 48 to 72 hrs by broth microdilution method
Format: functional
Settings: not given
Method in brief: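 CLSI M27-A3 broth microdilution. Isolates subcultured twice on SDA, 48 h at 35°C. Saline suspension adjusted to 70% transmittance at 530 nm, then diluted to 1-5 x10^3 cells/mL in RPMI with L-glutamine, 0.165 M MOPS, pH 7.0. Compounds in DMSO, tested at […]. 35°C for 48-72 h. MIC read visually as the lowest concentration giving an optically clear well.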

Row | MIC [µM] | Structure (SMILES)
1 | > 250 | COc1ccc(-c2csc(N/N=C/c3ccccc3)n2)cc1
2 | 7.8 (≈ 3.04 µg/mL) | COc1ccc(-c2csc(N/N=C3\CCCC\C3=C/c3ccccc3)n2)cc1
3 | > 250 | COc1ccc(-c2csc(N/N=C/c3ccc(N(C)C)cc3)n2)cc1
4 | > 250 | COc1ccc(-c2csc(N/N=C/c3ccc(C)cc3)n2)cc1
5 | > 250 | CN(C)c1ccc(/C=N/Nc2nc(-c3ccccc3)cs2)cc1
6 | > 250 | COc1ccc(-c2csc(N/N=C/c3ccncc3)n2)cc1
7 | 15.6 (≈ 5.83 µg/mL) | COc1ccc(/C=N/Nc2nc(-c3ccc(Cl)cc3)cs2)cc1OC
8 | 7.8 (≈ 3.07 µg/mL) | Clc1ccc(-c2csc(N/N=C3\CCCC\C3=C/c3ccccc3)n2)cc1
9 | 15.6 (≈ 5.61 µg/mL) | C(=C1/CCCC/C1=N\Nc1nc(-c2ccccc2)cs1)/c1ccccc1

System: not listed separately
Test: Cytotoxicity against C57BL/6 mouse peritoneal macrophages assessed as cell viability measured after 48 hrs by MTT assay
Format: cell-based
Settings: C57BL/6, Peritoneal macrophage cell
Method in brief: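 Thioglycollate-elicited peritoneal macrophages from male C57BL/6 mice, 6–8 weeks old, in RPMI with 10% FBS. Seeded 1 x 10^5 cells/well, pre-incubated 24 h at 37°C. Exposed 48 h at 37°C, 5% CO2, to eight nonserial dilutions from 100 to 0.0128 µM, with 0.5% DMSO control. MTT read-out, % inhibition versus DMSO control. IC50 reported as median with 95% CI. Triplicate, two independent experiments.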

Row | Structure (SMILES) | IC50 [µM]
10 | COc1ccc(-c2csc(N/N=C3\CCCC\C3=C/c3ccccc3)n2)cc1 | > 100
11 | COc1ccc(/C=N/Nc2nc(-c3ccc(Cl)cc3)cs2)cc1OC | > 100
12 | Clc1ccc(-c2csc(N/N=C3\CCCC\C3=C/c3ccccc3)n2)cc1 | > 100
13 | C(=C1/CCCC/C1=N\Nc1nc(-c2ccccc2)cs1)/c1ccccc1 | > 100

System: Vero
Test: Cytotoxicity against African green monkey Vero cells assessed as cell viability measured after 48 hrs by MTT assay
Format: cell-based
Settings: Chlorocebus sabaeus
Method in brief: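 VERO cells in D-MEM with 5% FBS, used up to 20 passages. Seeded 1 x 10^4 cells/well, pre-incubated 24 h at 37°C. Exposed 48 h at 37°C, 5% CO2, to eight nonserial dilutions from 100 to 0.0128 µM, with 0.5% DMSO control. MTT reduction read-out, corrected for background and blank. IC50 reported as median with 95% CI. Triplicate, two independent experiments.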

Row | Structure (SMILES) | IC50 [µM]
14 | COc1ccc(-c2csc(N/N=C3\CCCC\C3=C/c3ccccc3)n2)cc1 | > 100
15 | COc1ccc(/C=N/Nc2nc(-c3ccc(Cl)cc3)cs2)cc1OC | > 100
16 | Clc1ccc(-c2csc(N/N=C3\CCCC\C3=C/c3ccccc3)n2)cc1 | > 100
17 | C(=C1/CCCC/C1=N\Nc1nc(-c2ccccc2)cs1)/c1ccccc1 | > 100

System: not listed separately
Test: Selectivity index, ratio of IC50 for C57BL/6 mouse peritoneal macrophages to MIC for Cryptococcus neoformans ATCC 24067
Settings: not given
Method in brief: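 SI = IC50/MIC. Thioglycollate-elicited peritoneal macrophages from C57BL/6 mice are seeded at 1 x 10^5/well. They are exposed for 48 h at 37°C to eight concentrations from 100 to 0.0128 µM. Viability read by MTT versus 0.5% DMSO control, triplicate in two experiments.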

Row | Structure (SMILES) | Ratio
18 | COc1ccc(-c2csc(N/N=C3\CCCC\C3=C/c3ccccc3)n2)cc1 | 12.8
19 | COc1ccc(/C=N/Nc2nc(-c3ccc(Cl)cc3)cs2)cc1OC | 6.41
20 | Clc1ccc(-c2csc(N/N=C3\CCCC\C3=C/c3ccccc3)n2)cc1 | 12.8
21 | C(=C1/CCCC/C1=N\Nc1nc(-c2ccccc2)cs1)/c1ccccc1 | 6.41

System: not listed separately
Test: Selectivity index, ratio of IC50 for African green monkey Vero cells to MIC for Cryptococcus neoformans ATCC 24067
Format: toxicity, cell-based
Settings: not given

Row | Structure (SMILES) | selectivity ratio
22 | COc1ccc(-c2csc(N/N=C3\CCCC\C3=C/c3ccccc3)n2)cc1 | 12.8
23 | COc1ccc(/C=N/Nc2nc(-c3ccc(Cl)cc3)cs2)cc1OC | 6.41
24 | Clc1ccc(-c2csc(N/N=C3\CCCC\C3=C/c3ccccc3)n2)cc1 | 12.8
25 | C(=C1/CCCC/C1=N\Nc1nc(-c2ccccc2)cs1)/c1ccccc1 | 6.41
